Here are results for 26 molecules from ChEMBL document CHEMBL3808312, “Bioactive Constituents of Glycyrrhiza uralensis (Licorice): Discovery of the Effective Components of a Traditional Herbal Medicine” (J Nat Prod, 2016).

Usually IC50 stands for the concentration that gives 50% inhibition. High values mean lower potency, low ones higher potency. For orientation: inhibition means the percentage by which the read-out fell short of the control.

The test system of test [1] is Influenza A virus. Description: Antiviral activity against Influenza A virus A/WSN/33(H1N1) infected in dog MDCK cells preincubated with virus for 15 mins followed by cells addition measured at 36 hrs post infection. In kind it is functional, organism-based. The following applies: A/WSN/1933(H1N1).
The test system of test [2] is Influenza A virus. Description: Antiviral activity against Influenza A virus A/WSN/33(H1N1) infected in MDCK cells at 100 uM preincubated with virus for 15 mins followed by cells addition measured at 36 hrs post infection. It counts as functional, A/WSN/1933(H1N1). Put shortly: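 MDCK canine kidney cells grown in DMEM and infected with influenza A/WSN/33 (H1N1). Compounds screened at 100 μM. Oseltamivir phosphate served as the positive control.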

For `C[C@]1(C(=O)O)CC[C@]2(C)CC[C@]3(C)C(=CC[C@@H]4[C@@]5(C)CC[C@H](O[C@@H]6O[C@H](C(=O)O)[C@@H](O)[C@H](O)[C@H]6O[C@@H]6O[C@H](C(=O)O)[C@@H](O)[C@H](O)[C@H]6O)[C@](C)(CO)[C@@H]5CC[C@]43C)[C@H]2C1`, it took 39.6 µM to reach half-maximal inhibition in the test with Influenza A virus [1] (IC50). The molecule also had an Activity in the test with Influenza A virus [2] of 47%. The corresponding values for `CC(=O)O[C@@H]1C[C@](C)(C(=O)O)C[C@@H]2C3=CC(=O)[C@@H]4[C@@]5(C)CC[C@H](O[C@@H]6O[C@H](C(=O)O)[C@@H](O)[C@H](O)[C@H]6O[C@@H]6O[C@H](C(=O)O)[C@@H](O)[C@H](O)[C@H]6O)[C@](C)(CO)[C@@H]5CC[C@@]4(C)[C@]3(C)CC[C@]21C` are 39.6 µM and 47%. The molecule `C[C@]1(C(=O)O)CC[C@]2(C)CC[C@]3(C)C(=CC(=O)[C@@H]4[C@@]5(C)CC[C@H](O[C@@H]6O[C@H](C(=O)O)[C@@H](O)[C@H](O)[C@H]6O[C@@H]6O[C@H](C(=O)O)[C@@H](O)[C@H](O)[C@H]6O)[C@](C)(CO)[C@@H]5CC[C@]43C)[C@H]2C1` came in with an IC50 in the test with Influenza A virus [1] of 39.6 µM. Also, in the test with Influenza A virus [2], the Activity amounted to 47%. On to `CC(C)=CCc1c(O)cc(O)c2c(=O)c(-c3ccc(O)c(O)c3)coc12` [GANCAONIN L], for which the inhibition at 100 µM in the test with Influenza A virus [2] (Influenza A virus, A/WSN/1933(H1N1), MDCK) is more than 30%. In the test on Influenza A virus [1], `CC1(C)[C@@H](O[C@@H]2O[C@H](C(=O)O)[C@@H](O)[C@H](O)[C@H]2O[C@@H]2O[C@H](C(=O)O)[C@@H](O)[C@H](O)[C@H]2O)CC[C@]2(C)[C@H]3C=CC4=C5C[C@@](C)(C(=O)O)CC[C@]5(C)CC[C@@]4(C)[C@]3(C)CC[C@@H]12` registered an IC50 of 39.6 µM. For the same molecule, in the test with Influenza A virus [2], the Activity is given as 47%.

For the molecule `CC(=O)O[C@H]1C[C@@](C)(C(=O)O)C[C@H]2C3=CC(=O)[C@H]4[C@]5(C)CC[C@@H](O[C@@H]6O[C@H](C(=O)O)[C@H](O)[C@H](O)[C@H]6O[C@H]6O[C@@H](CO)[C@H](O)[C@@H](O)[C@@H]6O[C@H]6O[C@H](C)[C@@H](O)[C@H](O)[C@@H]6O)C(C)(C)[C@H]5CC[C@]4(C)[C@@]3(C)CC[C@]12C`, in the test with Influenza A virus [1], the IC50 was determined as 39.6 µM. This molecule also gave an Activity in the test with Influenza A virus [2] of 47%. On to `CC(=O)O[C@H]1C[C@@](C)(C(=O)O)C[C@H]2C3=CC(=O)[C@H]4[C@]5(C)CC[C@@H](O[C@@H]6O[C@H](C(=O)O)[C@@H](O)[C@H](O)[C@H]6O[C@H]6O[C@@H](CO)[C@H](O)[C@@H](O)[C@@H]6O[C@H]6O[C@H](C)[C@@H](O)[C@H](O)[C@@H]6O)C(C)(C)[C@H]5CC[C@]4(C)[C@@]3(C)CC[C@]12C`, for which the IC50 in the test on Influenza A virus [1] is 39.6 µM. Moreover, the Activity in the test on Influenza A virus [2] was determined as 47%. For `C[C@@H]1O[C@@H](O[C@H]2[C@H](O[C@@H]3[C@@H](O[C@@H]4CC[C@]5(C)[C@H](CC[C@@]6(C)[C@H]5C(=O)C=C5[C@@H]7C[C@]8(C)C[C@@H](COC8=O)[C@@]7(C)CC[C@@]56C)C4(C)C)O[C@@H](C(=O)O)[C@H](O)[C@H]3O)O[C@H](C(=O)O)[C@@H](O)[C@@H]2O)[C@H](O)[C@H](O)[C@H]1O`, in that order: 39.6 µM and 47%. For `CC1(C)[C@H]2CC[C@@]3(C)[C@@H](C(=O)C=C4[C@@H]5C[C@]6(C)C[C@@H](COC6=O)[C@@]5(C)CC[C@@]43C)[C@]2(C)CC[C@H]1O[C@H]1O[C@@H](C(=O)O)[C@H](O)[C@@H](O)[C@@H]1O[C@@H]1O[C@H](C(=O)O)[C@H](O)[C@H](O)[C@H]1O`, the half-inhibitory concentration (IC50) in the test with Influenza A virus [1] was determined as 39.6 µM. Besides, the Activity in the test with Influenza A virus [2] was determined as 47%. The corresponding values for `C[C@@]1(C(=O)O)CC[C@@]2(C)CC[C@@]3(C)C(=CC(=O)[C@H]4[C@]5(C)CC[C@@H](O[C@H]6O[C@@H](C(=O)O)[C@H](O)[C@@H](O)[C@@H]6O[C@H]6O[C@@H](C(=O)O)[C@@H](O)[C@@H](O)[C@@H]6O)[C@@](C)(CO)[C@H]5CC[C@@]43C)[C@@H]2C1` are 39.6 µM and 47%. The corresponding values for `CC1(C)[C@@H](O[C@@H]2O[C@H](C(=O)O)[C@@H](O)[C@H](O[C@@H]3O[C@H](C(=O)O)[C@@H](O)[C@H](O)[C@H]3O)[C@H]2O)CC[C@]2(C)[C@H]3C(=O)C=C4[C@H]5C[C@@](C)(C(=O)O)CC[C@]5(C)CC[C@@]4(C)[C@]3(C)CC[C@@H]12` are 39.6 µM and 47%. Take `CC(=O)O[C@@H]1C[C@](C)(C=O)C[C@@H]2C3=CC(=O)[C@@H]4[C@@]5(C)CC[C@H](O[C@@H]6O[C@H](C(=O)O)[C@@H](O)[C@H](O)[C@H]6O[C@@H]6O[C@H](C(=O)O)[C@@H](O)[C@H](O)[C@H]6O)C(C)(C)[C@@H]5CC[C@@]4(C)[C@]3(C)CC[C@]21C`: the IC50 in the test on Influenza A virus [1] is 39.6 µM. The Activity in the test on Influenza A virus [2] is 47%. For `CC(=O)O[C@@H]1C[C@](C)(C(=O)O)C[C@@H]2C3=CC(=O)[C@@H]4[C@@]5(C)CC[C@H](O[C@H]6O[C@@H](C(=O)O)[C@H](O)[C@@H](O)[C@@H]6O[C@H]6O[C@@H](C(=O)O)[C@H](O)[C@@H](O)[C@@H]6O)C(C)(C)[C@@H]5CC[C@@]4(C)[C@]3(C)CC[C@]21C`, in that order: 39.6 µM and 47%. In the test on Influenza A virus [1], `C[C@@H]1[C@@H](O[C@@H]2O[C@H](C(=O)O)[C@@H](O)[C@H](O)[C@H]2O[C@@H]2O[C@H](C(=O)O)[C@@H](O)[C@H](O)[C@H]2O)CC[C@]2(C)[C@H]3CC=C4[C@H]5C[C@@](C)(C(=O)O)CC[C@]5(C)CC[C@@]4(C)[C@]3(C)CC[C@@H]12` registered an IC50 of 39.6 µM. The Activity in the test on Influenza A virus [2] is 47%. For the molecule `CC(=O)O[C@@H]1C[C@](C)(C(=O)O)C[C@@H]2C3=CC(=O)[C@@H]4[C@@]5(C)CC[C@H](O[C@@H]6O[C@H](C(=O)O)[C@@H](O)[C@H](O)[C@H]6O[C@@H]6O[C@H](C(=O)O)[C@H](O)[C@H](O)[C@H]6O)C(C)(C)[C@@H]5CC[C@@]4(C)[C@]3(C)CC[C@]21C`, in the test on Influenza A virus [1], 39.6 µM corresponded to half-maximal inhibition (IC50). This molecule also had an Activity in the test on Influenza A virus [2] of 47%. `CC1(C)[C@@H](O[C@H]2O[C@H](C(=O)O)[C@@H](O)[C@H](O)[C@H]2O[C@@H]2O[C@H](C(=O)O)[C@@H](O)[C@H](O)[C@H]2O)CC[C@]2(C)[C@H]3C(=O)C=C4[C@@H]5C[C@@](C)(C(=O)O)CC[C@]5(C)CC[C@@]4(C)[C@]3(C)CC[C@@H]12` [GLYCYRRHIZIN] displayed a concentration for half-maximal inhibition (IC50) in the test on Influenza A virus [1] of 39.6 µM. For the same molecule, the Activity with Influenza A virus [2] is 47%. For `CC(=O)O[C@H]1C[C@@](C)(C(=O)O)C[C@H]2C3=CC(=O)[C@H]4[C@]5(C)CC[C@@H](O[C@@H]6O[C@H](C(=O)O)[C@@H](O)[C@H](O)[C@H]6O[C@@H]6O[C@H](CO)[C@H](O)[C@H](O)[C@H]6O)C(C)(C)[C@H]5CC[C@]4(C)[C@@]3(C)CC[C@]12C`, in that order: 39.6 µM and 47%. For the molecule `CC(=O)O[C@H]1C[C@@](C)(C(=O)O)C[C@H]2C3=CC(=O)[C@H]4[C@]5(C)CC[C@@H](O[C@@H]6O[C@H](C(=O)O)[C@@H](O)[C@H](O)[C@H]6O[C@H]6O[C@@H](C(=O)O)[C@H](O)[C@@H](O)[C@@H]6O[C@H]6O[C@H](C)[C@@H](O)[C@H](O)[C@@H]6O)C(C)(C)[C@H]5CC[C@]4(C)[C@@]3(C)CC[C@]12C`, the IC50 with Influenza A virus [1] was found to be 39.6 µM. This molecule gave an Activity in the test with Influenza A virus [2] of 47%. For `CC1(C)[C@@H](O[C@@H]2O[C@H](C(=O)O)[C@@H](O)[C@H](O)[C@H]2O[C@@H]2OC[C@H](O)[C@H](O)[C@H]2O)CC[C@]2(C)[C@H]3C(=O)C=C4[C@H]5C[C@@](C)(C(=O)O)CC[C@]5(C)CC[C@@]4(C)[C@]3(C)CC[C@@H]12`, in that order: 39.6 µM and 47%. For `CC(=O)O[C@H]1C[C@@](C)(C(=O)O)C[C@H]2C3=CC(=O)[C@H]4[C@]5(C)CC[C@@H](O[C@@H]6O[C@H](C(=O)O)[C@@H](O)[C@H](O)[C@H]6O[C@H]6OC[C@H](O)[C@@H](O)[C@@H]6O[C@H]6O[C@H](C)[C@@H](O)[C@H](O)[C@@H]6O)C(C)(C)[C@H]5CC[C@]4(C)[C@@]3(C)CC[C@]12C`, in that order: 39.6 µM and 47%. For `CC1(C)[C@@H](O[C@@H]2O[C@H](C(=O)O)[C@@H](O)[C@H](O)[C@H]2O[C@@H]2O[C@H](C(=O)O)[C@@H](O)[C@H](O)[C@H]2O)CC[C@]2(C)[C@H]3C(=O)C=C4[C@H]5C[C@](C)(C(=O)O)CC[C@]5(C)CC[C@@]4(C)[C@]3(C)CC[C@@H]12`, in that order: 39.6 µM and 47%. Molecule `CCOC(=O)C1=C[C@@H](OC(CC)CC)[C@H](NC(C)=O)[C@@H](N)C1` [OSELTAMIVIR PHOSPHATE] showed an IC50 with Influenza A virus [1] of 45.6 µM.

`CC1(C)[C@@H](O[C@@H]2O[C@H](C(=O)O)[C@@H](O)[C@H](O)[C@H]2O[C@@H]2O[C@H](C(=O)O)[C@@H](O)[C@H](O)[C@H]2O)CC[C@]2(C)[C@H]3C(=O)C=C4[C@H]5C[C@@](C)(C=O)CC[C@]5(C)CC[C@@]4(C)[C@]3(C)CC[C@@H]12`: the IC50 with Influenza A virus [1] came out at 39.6 µM. Besides, in the test on Influenza A virus [2], the Activity amounted to 47%. Consider `CC1(C)[C@@H](O[C@@H]2O[C@H](C(=O)O)[C@@H](O)[C@H](O)[C@H]2O[C@@H]2O[C@H](C(=O)O)[C@@H](O)[C@H](O)[C@H]2O)CC[C@]2(C)C3=CC=C4[C@H]5C[C@@](C)(C(=O)O)CC[C@]5(C)CC[C@@]4(C)[C@]3(C)CC[C@@H]12`, for which, in the test on Influenza A virus [1], the half-inhibitory concentration (IC50) was 39.6 µM. Also, in the test on Influenza A virus [2], the Activity is 47%.

In turn, `CC1(C)[C@@H](O[C@@H]2O[C@H](C(=O)O)[C@@H](O)[C@H](O)[C@H]2O)CC[C@]2(C)[C@H]3C(=O)C=C4[C@H]5C[C@@](C)(C(=O)O)CC[C@]5(C)CC[C@@]4(C)[C@]3(C)CC[C@@H]12` yielded an IC50 with Influenza A virus [1] of 39.6 µM. The molecule further had an Activity in the test with Influenza A virus [2] of 47%. With `CC(C)(O)CCc1c(O)cc2occ(-c3ccc(O)c(O)c3)c(=O)c2c1O`, the Activity in the test with Influenza A virus [2] is more than 30%.
